Results pooled from the literature.
Each line is one published result; the experiments were not run side by side.
Target: Megakaryocyte-associated tyrosine-protein kinase (MATK, Homo sapiens, UniProt P42679)
One construct used (P42679 1-507): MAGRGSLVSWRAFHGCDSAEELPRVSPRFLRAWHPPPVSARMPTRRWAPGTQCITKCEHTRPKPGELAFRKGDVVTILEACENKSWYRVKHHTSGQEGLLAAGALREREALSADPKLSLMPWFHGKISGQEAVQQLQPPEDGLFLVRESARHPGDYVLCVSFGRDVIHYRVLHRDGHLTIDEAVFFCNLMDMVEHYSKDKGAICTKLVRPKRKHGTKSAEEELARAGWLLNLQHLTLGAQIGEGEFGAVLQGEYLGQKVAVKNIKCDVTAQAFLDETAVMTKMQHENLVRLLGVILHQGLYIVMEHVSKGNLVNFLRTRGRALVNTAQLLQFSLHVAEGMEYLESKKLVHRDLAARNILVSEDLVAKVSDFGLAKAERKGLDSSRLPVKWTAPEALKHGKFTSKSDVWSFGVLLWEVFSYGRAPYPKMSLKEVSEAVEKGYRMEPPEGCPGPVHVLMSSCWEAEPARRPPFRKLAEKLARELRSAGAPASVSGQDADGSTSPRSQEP

| Structure (SMILES) | assay | setting | remaining binding |
| --- | --- | --- | --- |
| c1cncc(-c2cccc(Nc3nccc(NC4CCCCC4)n3)c2)c1 | binding, competition with immobilised ligand | 10 µM | 71% |
| O=C(c1ccc(Nc2ncc(Cl)c(-c3ccc(Cl)s3)n2)cc1)N1CCC(N2CCCC2)CC1 | binding, competition with immobilised ligand | 1 µM | 50% |
| Cc1cc(NC(=O)c2cccc(S(F)(F)(F)(F)F)c2)cc(-n2ccn3nc(-c4cccnc4)cc23)c1 | cell-free assay, competition with immobilised ligand | 1 µM | 100% |
| CN(C)c1ncc(F)c(-c2cnn3ncccc23)n1 | binding | 1 µM | 79% |
| O=C(c1ccc(Nc2nccc(-c3cc4ccccc4s3)n2)cc1)N1CCC(N2CCCC2)CC1 | binding, competition with immobilised ligand | 1 µM | 67% |
| CCCOc1ccc([C@@H]2[C@@H](C(=O)O)[C@H](c3ccc4c(c3)OCO4)CN2CC(=O)Nc2c(CC)cccc2CC)cc1 | cell-free assay, competition with immobilised ligand | 1 µM | 90% |
| Nc1ncc2c(n1)-c1c([nH]c3ccc(C#CC4CC4)cc13)CCCC2 | binding, competition with immobilised ligand | 1 µM | 100% |
| COc1ccnn2ncc(-c3ccnc(N(C)C)n3)c12 | binding | 1 µM | 100% |
| NS(=O)(=O)c1cc(NC(=O)Cc2ccccc2)ccc1Oc1cccc(Cl)c1 | cell-free assay, competition with immobilised ligand | 1 µM | 68% |
| N[C@H]1CCN(c2nccc(-c3cnn4ncccc34)n2)C1 | binding | 1 µM | 100% |
| O=C(Nc1cnc(Oc2ccc(F)cc2)nc1)N1CCc2ncccc2[C@@H]1c1ccc(F)cc1 | cell-free assay, competition with immobilised ligand | 1 µM | 80% |
| O=C(Nc1c[nH]nc1C(=O)NC1CCNCC1)c1cc(F)cc(F)c1 | binding, competition with immobilised ligand | 1 µM | 84% |
| C[C@@H](c1cccc(C#N)c1)n1cc(Cl)cc(C(N)=O)c1=N | cell-free assay, competition with immobilised ligand | 1 µM | 100% |
| Cc1cnc(Nc2ccc(C(=O)N3CCC(N4CCCC4)CC3)cc2)nc1-c1cc2ccccc2s1 | binding, competition with immobilised ligand | 1 µM | 30% |
| FC(F)(F)c1ccc2c(c1)nc(-c1cccnc1)n2C1CC1 | cell-free assay, competition with immobilised ligand | 1 µM | 100% |
| c1cnn2ncc(-c3ccnc(N4CCC45COC5)n3)c2c1 | binding | 1 µM | 87% |
| COc1cnc(Nc2cccc(S(N)(=O)=O)c2)nc1N1CCN(c2ccccc2)CC1 | binding, competition with immobilised ligand | 1 µM | 57% |
| C[C@H]1CCN(c2nccc(-c3cnn4ncccc34)n2)C1 | binding | 1 µM | 90% |
| CCN1CCN(Cc2ccc(C(=O)Nc3ccc(C)c(Oc4ccc5c(c4)CC(=O)N5)c3)cc2C(F)(F)F)CC1 | binding, competition with immobilised ligand | 1 µM | 100% |
| F[C@@H]1CCN(c2nccc(-c3cnn4ncccc34)n2)C1 | binding | 1 µM | 80% |
| COc1ncc2cc3ccccc3nc2c1C#N | cell-free assay, competition with immobilised ligand | 5 µM | 100% |
